Assay results reported in ChEMBL document CHEMBL3351752, “Discovery and in vivo evaluation of alcohol-containing benzothiazoles as potent dual-targeting bacterial DNA supercoiling inhibitors” (Bioorg Med Chem Lett, 2014).
In brackets after ≈: the same amount, converted by molar mass.

Columns and labels:
[1] = tested on: Streptococcus pyogenes; test: Antimicrobial activity against Streptococcus pyogenes harboring ParE A53S mutant assessed as growth inhibition; format: functional
[2] = tested on: Staphylococcus aureus; test: Inhibition of Staphylococcus aureus DNA gyrase ATPase subunit GyrA2/GyrB2 after 60 mins by malachite green staining assay
[3] = tested on: Staphylococcus aureus; test: Antibacterial activity against Staphylococcus aureus ATCC 29213 assessed as growth inhibition; format: functional
[4] = tested on: Staphylococcus aureus; test: Antimicrobial activity against Staphylococcus aureus harboring GyrB T173N mutant assessed as growth inhibition; format: functional
[5] = tested on: Streptococcus pyogenes; test: Antibacterial activity against Streptococcus pyogenes 51339 assessed as growth inhibition; format: functional
[6] = tested on: Haemophilus influenzae; test: Antibacterial activity against Haemophilus influenzae 49247 assessed as growth inhibition; format: functional
[7] = tested on: Staphylococcus aureus; test: Antibacterial activity against Staphylococcus aureus ATCC 29213 assessed as growth inhibition in presence of 50% horse serum; format: functional
[8] = Fraction unbound in mouse plasma by ultracentrifugation; format: ADME, cell-free
Summary of the method: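 Compound at 10 µM (1% DMSO) was equilibrated in neat plasma at 37 °C for 60 min. Duplicate aliquots were ultracentrifuged at 250,000g for 4.2 h at 37 °C. Free compound in the plasma-water supernatant was compared with uncentrifuged samples incubated alike. Uncentrifuged samples kept at 20 °C checked degradation, and diltiazem served as stability control. Analysis was by LCMS.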

| fraction unbound [8] | Structure (SMILES) | MIC [1] [µg/mL] | inhibitory concentration [2] [µg/mL] | MIC [3] [µg/mL] | MIC [4] [µg/mL] | MIC [5] [µg/mL] | MIC [6] [µg/mL] | MIC [7] [µg/mL] |
| --- | --- | --- | --- | --- | --- | --- | --- | --- |
|  | CCNC(=O)Nc1nc2cc(-c3cnc(C(O)CO)nc3)cc(-c3ccccn3)c2s1 (racemic) | 2 (≈ 4.58 µM) | 0.006 | 0.12 (≈ 0.275 µM) | 2 (≈ 4.58 µM) | 0.12 (≈ 0.275 µM) | 0.5 (≈ 1.15 µM) | 0.5 |
| 0.09 | CCNC(=O)Nc1nc2cc(-c3cnc(C(C)(C)O)nc3)cc(-c3cc(CN4CC[C@@H](OC)C4)ccn3)c2s1 |  | 0.009 | 0.25 (≈ 0.456 µM) |  | 0.25 (≈ 0.456 µM) | 4 (≈ 7.3 µM) | 0.5 |
|  | CCNC(=O)Nc1nc2cc(-c3cnc(C4(O)CCCCC4)nc3)cc(-c3ccccn3)c2s1 | > 16 | 0.054 | 8 (≈ 16.9 µM) | > 16 | 8 (≈ 16.9 µM) | > 16 |  |
|  | CCNC(=O)Nc1nc2cc(-c3cnc(C(O)(CC)CC)nc3)cc(-c3ccccn3)c2s1 | 8 (≈ 17.3 µM) | 0.017 | 0.25 (≈ 0.54 µM) | 1 (≈ 2.16 µM) | 0.5 (≈ 1.08 µM) | 8 (≈ 17.3 µM) | 4 |
| 0.223 | CCNC(=O)Nc1nc2cc(-c3cnc(C(C)(C)O)nc3)cc(-c3cc(CN4CC(C)(O)C4)ccn3)c2s1 |  | 0.011 | 0.5 (≈ 0.937 µM) |  | 0.12 (≈ 0.225 µM) | 4 (≈ 7.5 µM) | 0.5 |
|  | CCNC(=O)Nc1nc2cc(-c3cnc(C(O)CN4CCOCC4)nc3)cc(-c3ccccn3)c2s1 (racemic) | 2 (≈ 3.96 µM) | 0.011 | 0.12 (≈ 0.237 µM) | 1 (≈ 1.98 µM) | 0.12 (≈ 0.237 µM) | 2 (≈ 3.96 µM) | 0.25 |
| 0.22 | CCNC(=O)Nc1nc2cc(-c3cnc(C(C)(C)O)nc3)cc(-c3cc(CN4CC(O)C4)ccn3)c2s1 |  | 0.004 | 1 (≈ 1.92 µM) |  | 0.25 (≈ 0.481 µM) | 2 (≈ 3.85 µM) | 1 |
|  | CCNC(=O)Nc1nc2cc(-c3cnc(C(O)CC)nc3)cc(-c3ccccn3)c2s1 (racemic) | 1 (≈ 2.3 µM) | 0.006 | 0.06 (≈ 0.138 µM) | 0.25 (≈ 0.575 µM) | 0.06 (≈ 0.138 µM) | 1 (≈ 2.3 µM) | 0.25 |
|  | CCNC(=O)Nc1nc2cc(-c3cnc(C4(O)CCN(C)CC4)nc3)cc(-c3ccccn3)c2s1 | 8 (≈ 16.3 µM) | 0.011 | 1 (≈ 2.04 µM) | 8 (≈ 16.3 µM) | 1 (≈ 2.04 µM) | 8 (≈ 16.3 µM) | 0.5 |
|  | CCNC(=O)Nc1nc2cc(-c3cnc(C4(O)CCOCC4)nc3)cc(-c3ccccn3)c2s1 | 2 (≈ 4.2 µM) | 0.005 | 0.06 (≈ 0.126 µM) | 0.25 (≈ 0.525 µM) | 0.12 (≈ 0.252 µM) | 1 (≈ 2.1 µM) | 0.12 |
|  | CCNC(=O)Nc1nc2cc(-c3cnc([C@@H](O)[C@@H](O)C(F)(F)F)nc3)cc(-c3ccccn3)c2s1 (racemic) | 1 (≈ 1.98 µM) | 0.004 | 0.12 (≈ 0.238 µM) | 0.5 (≈ 0.991 µM) | 0.12 (≈ 0.238 µM) | 0.5 (≈ 0.991 µM) | 0.25 |
|  | CCNC(=O)Nc1nc2cc(-c3cnc(C4(O)CNC4)nc3)cc(-c3ccccn3)c2s1 | > 16 | 0.029 | > 16 | > 16 | 8 (≈ 17.9 µM) | > 16 | > 16 |
|  | CCNC(=O)Nc1nc2cc(-c3cnc([C@@H](O)[C@@H](C)O)nc3)cc(-c3ccccn3)c2s1 (racemic) | 1 (≈ 2.22 µM) | 0.007 | 0.25 (≈ 0.555 µM) | 1 (≈ 2.22 µM) | 0.12 (≈ 0.266 µM) | 1 (≈ 2.22 µM) | 0.25 |
